# Runt-SMMHC FRET – inhibitors of RUNX1 Runt–CBFb-SMMHC binding, primary screen, biochemical, FRET, Cerulean-Runt, Venus-CBFb-SMMHC, uHTS | Runt-related transcription factor 1 (Homo sapiens) + Core-binding factor subunit beta … | 220,000 tested, 0.74% active | Cerulean-Runt/Venus-CBFb-SMMHC FRET ratio 530/480, 1 h | inhibition, % at 20 µM | AID 1434, 2008;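 active = mean inhibition across duplicate retests at 20 µM reaching about 50%, limit read from the data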;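 note: 0% = DMSO wells and 100% = wells with excess untagged CBFb-SMMHC; inhibitors lower the FRET ratio by blocking Runt binding to CBFb-SMMHC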
# Target sequence (Q01196 whole entry, looked up): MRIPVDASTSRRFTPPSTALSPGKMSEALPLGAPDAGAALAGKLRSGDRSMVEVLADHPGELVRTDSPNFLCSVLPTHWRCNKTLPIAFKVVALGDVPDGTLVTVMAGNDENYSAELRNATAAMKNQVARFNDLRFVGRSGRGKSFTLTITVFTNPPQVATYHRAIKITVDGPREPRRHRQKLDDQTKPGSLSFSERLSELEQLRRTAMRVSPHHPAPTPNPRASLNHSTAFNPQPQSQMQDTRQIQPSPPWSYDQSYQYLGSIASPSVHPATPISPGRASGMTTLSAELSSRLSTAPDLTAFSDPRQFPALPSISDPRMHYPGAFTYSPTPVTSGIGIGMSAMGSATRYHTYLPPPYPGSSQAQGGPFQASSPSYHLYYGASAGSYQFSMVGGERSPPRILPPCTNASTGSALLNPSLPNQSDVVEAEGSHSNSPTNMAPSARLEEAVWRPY
# Target sequence (Q13951 whole entry, looked up): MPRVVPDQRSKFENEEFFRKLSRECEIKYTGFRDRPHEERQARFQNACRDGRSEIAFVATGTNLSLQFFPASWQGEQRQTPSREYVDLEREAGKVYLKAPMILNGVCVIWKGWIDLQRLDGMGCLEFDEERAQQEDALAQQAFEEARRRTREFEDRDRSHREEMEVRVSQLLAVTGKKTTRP
# Runt-CBFb FRET – inhibitors of RUNX1 Runt–CBFb binding, primary screen, biochemical, FRET, Cerulean-Runt, Venus-CBFb, uHTS. inhibition, % at 20 µM. 220,000 tested, 0.46% active. Cerulean-Runt/Venus-CBFb FRET ratio 530/480, 1 h. Runt-related transcription factor 1 (Homo sapiens) + Core-binding factor subunit beta …. AID 1496, 2009;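 active = inhibition over about 50% at 20 µM in the single-dose screen, limit read from the data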;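 note: 0% = DMSO wells and 100% = excess unlabeled CBFb competitor control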
#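 Doses: 20 µM compound in 1% DMSO | Material: Cerulean-labeled Runt domain protein | Amount: Each fluorescent fusion protein 100 nM | Schedule: Two 1 h room-temperature incubations shielded from light | Measured by: FRET fluorescence | Evaluation: Loss of energy transfer signal | Controls: Unlabeled CBFb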
# RanGTP-Imp inh – inhibitors of RanGTP-importin-beta interaction, primary screen, biochemical, FRET, CFP-Ran, YFP-importin-beta, homogeneous; Ran GTPase (GTP-bound) - importin-beta complex; cell-free CFP-Ran/YFP-importin-beta FRET ratio; inhibition, % (test concentration not listed); 300,000 tested, 1.1% active; AID 2216, 2009;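 active = more than half of the replicate wells show a fall in the fluorescence ratio signal beyond about 16%, limit read from the data, passing the limit was not always enough; inconclusive = exactly half of the replicate wells pass the set limit; inactive = fewer than half of replicates pass the limit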;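 note: 0% = DMSO wells and 100% = Ran loaded with GDP instead of GTP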
# CaV13 ICDI inh – Disruptors of the CACNA1D IQ motif to Ca2+-dependent inactivation inhibitor domain association, primary screening, Förster resonance energy transfer in intact living …. HEK cells, CFP/YFP FRET ICDI-IQ, plate reader, 10 min; percent FRET-ratio fall versus neutral wells. inhibition, % at 12.3 µM. 340,000 tested, 0.098% active;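 active = mean replicate inhibition of at least 30% and at least 1% of replicates passing that level; inconclusive = only one of the two criteria is met; inactive = neither criterion is met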;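 note: 0% = median of the neutral control wells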
# YIC FRET counter – YIC intramolecular FRET probe signal interference, dose response, counter-screen for RanGTP-importin-beta inhibitor project, biochemical, fluorescence FRET; shares compounds with RanGTP-Imp inh; Purified YIC probe, intramolecular FRET ratio YFP/CFP; 1,000 tested, 40% active; IC50, µM;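 active = fitted half-maximal inhibitory concentration no more than tenfold above the top dose tested; inconclusive = flat fit with 30 to 70% activity, or poor fit; inactive = half-maximal concentration beyond tenfold above the top dose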
# * = called active by the depositor; ? = inconclusive; · = no result shown. Rows were chosen to be rich in hits. Some 1.2% of all compounds tested hit in one or more screens of this group.
SMILES,Runt-SMMHC FRET,Runt-CBFb FRET,RanGTP-Imp inh,CaV13 ICDI inh,YIC FRET counter
CCOC(=O)CSCc1c(C#N)c2ccccc2n1C,-1.3,0.3,·,·,·
Cc1ccc(C(=O)Nc2nnc(CC(=O)N/N=C/c3ccc(O)c(O)c3)s2)cc1,·,·,3.7,-4.0,·
O=C1NC(Nc2nccs2)(C(F)(F)F)C(=O)N1CCc1ccccc1 (centres undefined),1.0,-0.2,2.5,·,·
CSCC(C)N1CCC(N2CCC(C(=O)NCc3ccccn3)CC2)CC1 (centres undefined),·,·,18.9*,-4.6,>50
COc1ccc(-c2csc(Nc3ncccc3C)n2)cc1OC,3.3,3.3,-0.2,·,·
Cc1ccc(Nc2nc(N)nc(CC#N)n2)cc1,4.1,1.9,24.5*,-7.1,>50
CC1CC(C)CN(c2cc(=O)n(Cc3ccc(F)cc3)c(=O)[nH]2)C1 (centres undefined),-2.0,-0.3,60.5*,-2.8,>50
O=C(O)C1Sc2[nH]c(=O)sc2C2c3cc(Cl)ccc3OC(=O)C12 (centres undefined),16.2,24.1,5.0,-3.4,·
CCn1cc(C2C3=C(CC(C)(C)CC3=O)N(c3ccc(C)cc3)C3=C2C(=O)CC(C)(C)C3)c(C)n1,·,·,·,-1.7,·
CCCn1c(O)c(C=Nc2ccccc2)sc1=S,49.3,20.7,27.1*,-1.4,12.4*
COc1ccc(NC(=S)NCCc2ccccc2)c(C)c1,·,·,-1.8,-5.6,·
CCC(=O)N1N=C(c2cccs2)CC1c1ccc(OC)cc1 (centres undefined),·,·,-0.2,-1.0,·
O=C(c1cnn2c(C(F)(F)F)cc(-c3cccs3)nc12)N1CCCC1,4.3,6.3,4.5,-16.6,·
COc1ccc(OC)c(S(=O)(=O)n2ccnc2C)c1,3.4,0.5,27.0*,-3.8,>50
Cc1ccccc1-c1ccc(Nc2ccc(N3CCOCC3)cc2)nn1,1.3,18.7,-10.7,·,·
Cc1ccc2cc(CN(CC3CCCO3)C(=S)Nc3ccccc3)c(=O)[nH]c2c1C (centres undefined),1.2,-0.4,17.8*,-2.7,>50
C=CCN1C(=O)/C(=C\c2ccc(OC(=O)c3ccco3)c(OC)c2)SC1=S,-7.8,-4.8,18.7*,-5.5,>50
COC(=O)c1ccc2nc(NC(=O)C(C)(C)C)sc2c1,0.0,-1.7,20.2*,-3.9,>50
O=C(c1ccc([N+](=O)[O-])c(CS(=O)(=O)c2ccc(Cl)cc2)c1)N1CCCC1,-6.8,1.6,2.1,-4.2,·
Cc1cc(NCCCO)n2nc(-c3cccs3)cc2n1,-5.8,0.6,-1.9,-5.0,·
O=C(NCCc1ccc(Cl)cc1)c1ccc2nc[nH]c2c1,-0.7,2.3,-0.6,-6.9,·
CC1(C)CC(=O)C=C(Nc2ccccc2F)C1,0.0,1.3,24.9*,-2.1,>50
COC(=O)C1=CN(Cc2ccccc2)C=C(C(=O)OC)C1c1cc(F)ccc1F,·,·,23.8*,-2.5,20.9*
Cc1ccc(C(=O)NCc2ccco2)cc1S(=O)(=O)N1CCOCC1,-11.1,·,25.2*,-3.5,>50
COC(=O)Cc1c(C)c2ccc(O)c(CNCc3ccc(OC)c(OC)c3)c2oc1=O,·,·,32.6*,-0.3,7.33*
SMILES,Runt-SMMHC FRET,Runt-CBFb FRET,RanGTP-Imp inh,CaV13 ICDI inh,YIC FRET counter
CCC(C)[C@H](NC(=O)N1CCCC1)C(=O)OC (some centres undefined),-8.3,1.5,-1.6,-6.5,·
COCCN1C=C(C(=O)OC)C(c2ccc(OC)c(OC)c2)C(C(=O)OC)=C1,38.7,11.8,5.8,-8.3,·
CN(NC(=O)COc1ccccc1)C1=NS(=O)(=O)c2ccccc21,·,·,6.2,6.1,·
O=C1/C(=C/c2cccs2)Sc2ccccc21,-2.8,-1.1,18.8*,-15.0,?
CCN(CC)c1ccc(/C=N/NC(=O)c2ccc3nc[nH]c3c2)c(O)c1,61.7*,42.6,37.8*,·,13.3*
COc1ccc(C(C(=O)NC2CCCC2)N(Cc2cccnc2)C(=O)c2snc(C(N)=O)c2N)cc1OC (centres undefined),·,·,-5.2,-3.4,·
COCCNC(=O)c1cccc(OC2CCN(Cc3cccc(SC)c3)CC2)c1,·,·,-1.3,-20.2,·
COC(=O)C(C)(C)c1cccnc1C#N,·,·,·,-9.6,·

# Screening data from PubChem BioAssay.
